How the values were obtained:
Assay type in all cases: functional
Mus musculus [1] = assay: Effective dose by mouse phenyl-p-benzoquinone writhing (PQW)assay after peroral administration; highest dose was tested; details: po
In short: (§1)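 Fasted (17-21 h) female white mice, 5-20 per double-blind test, dosed orally with compound suspended in 1% methylcellulose. 0.20 mL aqueous 0.01% phenyl-p-benzoquinone given i.p. 6 min before a 10-min observation for stretching/writhing. ED50 (dose protecting 50% of mice) calculated by the moving-average method.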

Rattus norvegicus [2] = assay: Effective dose determined against rat adjuvant arthritis after peroral administration; details: po
In short: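 Male Lewis rats (130-150 g) given 0.1 mL Mycobacterium butyricum adjuvant (5 mg/mL in mineral oil) s.c. into the right hind paw; arthritis developed for 2 weeks. Groups of 10 matched for severity were dosed orally by gavage in PVA-acacia vehicle (10 mL/kg) for 7 days. Uninjected left paw volume was measured the day after the last dose. Percent decrease was calculated vs arthritic and nonarthritic controls. ED50 was read from a visually fitted semilog dose-response line.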

Mus musculus [3] = assay: Effective dose determined by mouse phenyl-p-benzoquinone writhing (PQW) assay after peroral administration; details: po; in short: as §1
Rattus norvegicus [4] = assay: Decrease in paw volume by the effect of compound at a dose of 75 mg/kg
In short: (§2)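 Male Lewis rats (130-150 g) got 0.1 mL adjuvant (heat-killed Mycobacterium butyricum, 5 mg/mL in mineral oil) subplantar in the right hind paw and were left 2 weeks. Groups of 10 matched for severity were dosed orally by gavage (PVA-acacia vehicle, 10 mL/kg) for 7 days. Uninjected left hind paw volume was read the next day. % decrease = (arthritic control − treated)/(arthritic − nonarthritic control) × 100; Student's t-test.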

Rattus norvegicus [5] = assay: Decrease in paw volume by the effect of compound at a dose of 50 mg/kg; in short: as §2
Rattus norvegicus [6] = assay: Decrease in paw volume was evaluated at dose 25 mg/kg; in short: as §2
Rattus norvegicus [7] = assay: Decrease in paw volume was evaluated at dose 30 mg/kg; in short: as §2

Row | Structure (SMILES) | ED50 (Rattus norvegicus [2]) [mg/kg] | ED50 (Mus musculus [3]) [mg/kg] | other results
1 | FC(F)C(F)(F)Sc1nc(-c2ccccc2)c(-c2ccccc2)[nH]1 | 1.2 |  | ED50 (Mus musculus [1]): 81 mg/kg
2 | FC(F)(F)CSc1nc(-c2ccc(Cl)cc2)c(-c2ccc(Cl)cc2)[nH]1 | 4 | > 130 | 
3 | FC(F)(F)C(F)(F)CSc1nc(-c2ccccc2)c(-c2ccccc2)[nH]1 |  | > 135 | 
4 | FC(F)C(F)(F)Sc1nc(-c2cccc(Cl)c2)c(-c2ccccc2)[nH]1 |  | > 130 | 
5 | Fc1ccc(-c2nc(SC(F)(F)C(F)F)[nH]c2-c2ccccc2)cc1 | 0.18 | > 130 | 
6 | FC(F)C(F)(F)Sc1nc(-c2ccc(Cl)c(Cl)c2)c(-c2ccccc2)[nH]1 |  | > 130 | 
7 | CCSc1nc(-c2ccccc2)c(-c2ccccc2)[nH]1 | 100 | > 130 | 
8 | CSc1nc(-c2ccc(Cl)cc2)c(-c2ccc(C(F)(F)F)cc2)[nH]1 |  | > 130 | 
9 | CS(=O)(=O)c1nc(-c2ccc(Cl)cc2)c(-c2ccc(F)cc2)[nH]1 |  | > 130 | 
10 | C[S+]([O-])c1nc(-c2cccc(Cl)c2)c(-c2ccccc2)[nH]1 (configuration not stated) |  | > 130 | Decrease (Rattus norvegicus [4]): 77%
11 | CCOc1ccc(-c2[nH]c(S(C)(=O)=O)nc2-c2ccccc2)cc1 |  | > 130 | Decrease (Rattus norvegicus [5]): 41%
12 | COc1ccc(-c2[nH]c(SC)nc2-c2ccccc2)cc1 |  | > 130 | Decrease (Rattus norvegicus [6]): 35%
13 | COc1ccc(-c2nc(SCC(F)(F)F)[nH]c2-c2ccc(OC)cc2)cc1 | 35 | > 135 | 
14 | CS(=O)(=O)c1nc(-c2ccc(F)cc2)c(-c2ccccc2)[nH]1 | > 9 |  | ED50 (Mus musculus [1]): 135 mg/kg
15 | COc1ccc(-c2nc([S+]([O-])CC(C)=O)[nH]c2-c2ccc(OC)cc2)cc1 (configuration not stated) | 35 |  | ED50 (Mus musculus [1]): 135 mg/kg
16 | COc1ccc(-c2nc(S(=O)(=O)C(C)C)[nH]c2-c2ccc(OC)cc2)cc1 |  | > 130 | 
17 | CS(=O)(=O)c1nc(-c2ccc(Cl)cc2)c(-c2ccccc2)[nH]1 |  | > 130 | 
18 | C[S+]([O-])c1nc(-c2ccc(F)cc2)c(-c2ccc(F)cc2)[nH]1 (configuration not stated) |  | > 130 | 
19 | O=S(=O)(CCC(F)(F)C(F)(F)F)c1nc(-c2ccccc2)c(-c2ccccc2)[nH]1 | > 75 | > 130 | 
20 | CSc1nc(-c2cccc(F)c2)c(-c2ccccc2)[nH]1 | 75 | > 130 | 

Row | Structure (SMILES) | ED50 (Rattus norvegicus [2]) [mg/kg] | ED50 (Mus musculus [3]) [mg/kg] | other results
21 | COc1ccc(-c2nc(SCSC)[nH]c2-c2ccc(OC)cc2)cc1 |  | > 130 | Decrease (Rattus norvegicus [7]): 46%
22 | CSc1nc(-c2ccc(C)cc2)c(-c2ccc(C)cc2)[nH]1 |  | > 130 | Decrease (Rattus norvegicus [6]): 26%
23 | COc1ccc(-c2[nH]c(S(=O)(=O)C(F)(F)C(F)F)nc2-c2ccccc2Cl)cc1 | 6 |  | 
24 | [O-][S+](CC(F)(F)C(F)(F)F)c1nc(-c2ccccc2)c(-c2ccccc2)[nH]1 (configuration not stated) | > 75 | > 130 | 
25 | CSc1ccc(-c2[nH]c(SC(F)(F)C(F)F)nc2-c2ccc(F)cc2)cc1 | 1.6 | > 108 | 
26 | CS(=O)(=O)c1nc(-c2ccc(C(F)(F)F)cc2)c(-c2ccccc2)[nH]1 |  | > 130 | Decrease (Rattus norvegicus [5]): 32%
27 | CS(=O)(=O)c1nc(-c2ccc(Cl)c(Cl)c2)c(-c2ccccc2)[nH]1 |  | > 130 | Decrease (Rattus norvegicus [5]): 59%
28 | FC(F)C(F)(F)Sc1nc(-c2cccc(Cl)c2)c(-c2cccc(Cl)c2)[nH]1 | 1.2 | > 130 | 
29 | CS(=O)(=O)c1nc(-c2ccc(Cl)cc2)c(-c2ccc(C(F)(F)F)cc2)[nH]1 |  | > 135 | 
30 | CSc1nc(-c2ccc(Cl)cc2)c(-c2ccc(F)cc2)[nH]1 |  | > 130 | 
31 | Fc1ccc(-c2nc(SC(F)(F)C(F)F)[nH]c2-c2ccc(F)cc2)cc1 | 0.05 | > 81 | 
32 | CSc1nc(-c2ccc(Cl)cc2)c(-c2ccc(Cl)cc2)[nH]1 | 4 | > 135 | 
33 | CCCCSc1nc(-c2ccccc2)c(-c2ccccc2)[nH]1 | > 75 | > 130 | 
34 | COc1ccc(-c2nc(SCC(C)=O)[nH]c2-c2ccc(OC)cc2)cc1 | 10 |  | 
35 | C[S+]([O-])c1nc(-c2ccc(Cl)c(Cl)c2)c(-c2ccccc2)[nH]1 (configuration not stated) |  | > 130 | Decrease (Rattus norvegicus [5]): 46%
36 | CSc1nc(-c2ccc(Cl)c(Cl)c2)c(-c2ccccc2)[nH]1 |  | > 130 | Decrease (Rattus norvegicus [6]): 62%
37 | CCCCS(=O)(=O)c1nc(-c2ccccc2)c(-c2ccccc2)[nH]1 | > 100 | > 130 | 
38 | Fc1cccc(-c2nc(SC(F)(F)C(F)F)[nH]c2-c2ccccc2)c1 | 2.5 | > 130 | 
39 | O=S(=O)(CC(F)(F)C(F)(F)F)c1nc(-c2ccccc2)c(-c2ccccc2)[nH]1 | > 100 | > 130 | 
40 | Cl.Nc1ccc(-c2[nH]c(S(=O)(=O)C(F)(F)C(F)F)nc2-c2ccc(F)cc2)cc1 | > 3 |  | 

Source: ChEMBL document CHEMBL1123026, “Preparation and antiarthritic and analgesic activity of 4,5-diaryl-2-(substituted thio)-1H-imidazoles and their sulfoxides and sulfones” (1985)
